Data set [1] addresses T1, Ketohexokinase (Homo sapiens, UniProt P50053).
T1 sequence (P50053 whole entry): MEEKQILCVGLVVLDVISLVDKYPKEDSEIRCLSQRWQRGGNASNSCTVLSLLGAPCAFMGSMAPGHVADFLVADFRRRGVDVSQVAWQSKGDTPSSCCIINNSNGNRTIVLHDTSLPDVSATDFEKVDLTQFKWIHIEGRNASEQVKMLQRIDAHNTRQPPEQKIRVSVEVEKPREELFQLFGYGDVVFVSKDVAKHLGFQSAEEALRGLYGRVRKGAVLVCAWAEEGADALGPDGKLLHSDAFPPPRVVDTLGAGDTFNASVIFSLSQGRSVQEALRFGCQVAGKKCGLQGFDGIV
Briefly: Inhibition of recombinant human N-terminal His-tagged KHK expressed in Escherichia coli BL21(DE3) using fructose as substrate incubated for 30 mins followed by ATP addition measured for 30 mins by pyruvate kinase-lactate dehydrogenase coupled enzyme assay. The following applies: read-out: IC50. Summed up:
(§1)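 Thrombin-cleaved (His-tag removed) human or rat KHK at 10 nM, preincubated 30 min at room temperature with compound (11-point series, 2.5% DMSO). Started with 0.2 mM ATP; NADH A340 read kinetically for 30 min. IC50 from nonlinear fit of percent inhibition; mean of replicates.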

A short description of data set [2]: Apparent clearance in human liver microsomes. The following applies: read-out: CLH(app). The format is ADME, microsome.
Data set [3] can be described thus: Octanol/water partition coefficient, log D of the compound at pH 7.4 by shake-flask method. The format is physicochemical. A digest of the protocol: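 LogD measured by shake-flask octanol:water partition at pH 7.4.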
For data set [4], the target named is T1, Ketohexokinase. The experiment in a line: Binding affinity to full length recombinant human biotin-labeled KHK by SPR assay. A digest of the protocol: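 Full-length biotinylated KHK captured on a streptavidin sensor (7000-8000 RU). Run buffer was 50 mM HEPES pH 7.4, 150 mM NaCl, 0.01% P20, 500 µM TCEP, 3% DMSO at 25 °C. Eleven 2-fold concentrations from 300 µM top, stop-flow with 60 s association and ≥120 s dissociation. Data double-referenced and DMSO-corrected; KD by steady-state affinity fit, n=1.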
A general note: Surface plasmon resonance follows binding to a sensor surface in real time, without labels.

For data set [5], the target named is T2, Ketohexokinase (Homo sapiens) (UniProt P50053).
T2 sequence (whole entry): T1 sequence (P50053 whole entry)
The experiment in a line: Inhibition of recombinant full length human His-tagged KHK expressed in Escherichia coli BL21(DE3) using at 240 uM by 1D NMR-STD spectroscopic method. A digest of the protocol: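 Full-length His-tagged human KHK (tag retained) at 5 μM in 50 mM Tris-d, 100 mM NaCl, 2 mM TCEP-d, 5% glycerol-d, pH 7.5, 298 K. AMP-PMP at 240 μM served as positive control. Saturation-transfer difference NMR used 512 scans and 3 s Gaussian on/off-resonance saturation. Binding was called from positive difference signals, with ligands assigned against each fragment's 1D 1H reference spectrum.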

Data set [6] concerns the target T3, Ketohexokinase (Rattus norvegicus, UniProt Q02974).
T3 sequence (Q02974 whole entry): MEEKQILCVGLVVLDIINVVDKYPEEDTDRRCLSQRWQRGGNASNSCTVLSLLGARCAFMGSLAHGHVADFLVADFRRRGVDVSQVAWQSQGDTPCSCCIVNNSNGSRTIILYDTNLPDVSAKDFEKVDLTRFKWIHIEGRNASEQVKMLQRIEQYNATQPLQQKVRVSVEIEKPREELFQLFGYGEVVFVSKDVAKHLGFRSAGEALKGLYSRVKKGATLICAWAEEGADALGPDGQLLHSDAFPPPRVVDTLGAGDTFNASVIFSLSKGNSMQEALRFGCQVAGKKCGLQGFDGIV
The experiment in a line: Inhibition of recombinant rat N-terminal His-tagged KHK expressed in Escherichia coli BL21(DE3) using fructose as substrate incubated for 30 mins followed by ATP addition measured for 30 mins by pyruvate kinase-lactate dehydrogenase coupled enzyme assay. The following applies: read-out: IC50. Summed up:
as §1

Data set [7] in a line: Apparent permeability in RRCK cells by LC-MS/MS analysis. The data set is classed as ADME, cell-based, Canis lupus familiaris, MDCKII-LE. As to conditions: dog, MDCK.
Data set [8] is described as follows: Thermodynamic solubility of compound at pH 7.4. The data set is classed as physicochemical. The following applies: buffer, read-out: Therm_solubility. A digest of the protocol:
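Thermodynamic solubility determined at pH 7.4.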

A short description of data set [9]: Fraction unbound in human plasma at 10 uM measured at 2 to 24 hrs by equilibrium dialysis method. The data set is classed as ADME, cell-free. On the technique in general: In equilibrium dialysis free small molecules cross a membrane that holds back macromolecules.
Data set [10] concerns Rattus norvegicus. Briefly: Unbound Cmax in rat at 300 mg/kg, po. The data set is classed as ADME, organism-based. As to conditions: in vivo. Summed up: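 Rats given 300 mg/kg orally in 0.25% HPC-SL/0.05% DOSS vehicle. Free plasma concentrations determined; mean ± SD, n = 3 per data point.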

Structures are written as SMILES. ≈ marks a conversion by molar mass, not a printed value. Calls of active or inactive are those of the source. The rule behind the calls is not given here. A value given as a limit tells only on which side of the number the result lay.

These results are taken from ChEMBL document CHEMBL4017511, “Discovery of Fragment-Derived Small Molecules for in Vivo Inhibition of Ketohexokinase (KHK)” (J Med Chem, 2017).

`CCc1cc2nc(C(F)(F)F)c(C#N)c(N3CCC(C)(O)C3)c2[nH]1` (racemic): in data set [1], the IC50 (commonly the concentration at which inhibition is half-maximal) came out at 1.48 µM. In addition, in [2], the microsomal CLint was determined as 103 µL/min/mg. In addition, the logD (commonly the decadic logarithm of the distribution of all forms, ionised or not, between an organic phase and buffer at a given pH) in data set [3] worked out at 2.8.

For `N#Cc1c(C(F)(F)F)cc(N2CCN(CCO)CC2)nc1N1CCCC(CO)C1` (stereo not drawn), in [1], the IC50 worked out at 16.8 µM.

On to `Oc1nc2ccccc2nc1C(F)(F)F`, for which the Kd – broadly, the free concentration of one partner at which half of the binding sites on the other are occupied at equilibrium, for simple one-to-one binding – in data set [4] stood at 44 µM. Moreover, the IC50 in data set [1] came out at 100 µM. The inhibition entry in data set [5] was “Active”.

On to `Cc1cc(C)c(C#N)c(N2CCOCC2)n1`, for which the Kd in data set [4] amounted to 62 µM. Further, in data set [1], the IC50 is 319 µM. The inhibition entry in data set [5] was “Active”.

As to `C[C@]1(O)CCN(c2c(C#N)c(C(F)(F)F)nc3cc[nH]c23)C1`, the IC50 in data set [1] amounted to 0.67 µM; in data set [6], 0.64 µM. The microsomal CLint in data set [2] was below 8 µL/min/mg. The same compound returned a logD in [3] of 2.2. In data set [7], the Papp (usually a coefficient for how fast a substance crosses the barrier) amounted to 14 ×10⁻⁶ cm/s. In data set [8], the solubility thermodynamic turned out to be 147 µM (≈ 45.6 µg/mL). Besides, the free fraction (fraction unbound) (in general, free concentration divided by total concentration) at 10 µM in data set [9] came to 0.032. The compound further yielded a fCmax in data set [10] of 1.3 µM.
